Several values for one entry are separate records, joined by “and”; a condition that tells them apart may be missing. Equal entries are not always repeated.
Test system: U2OS
Experiment: Multiplex assay against U2OS
Format: toxicity, cell-based
Conditions: human
Procedure, shortened: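 With compound added, live cells were imaged on a CQ1 microscope at 37°C and 5% CO2; staining with Hoechst33342, BioTracker Green Microtubule Cytoskeleton Dye, MitoTracker Red and Annexin V Alexa Fluor 680 had been done at seeding. The CellPathfinder machine-learning gating scheme split cells into Hoechst high-intensity objects or normal cells, normal cells into healthy, pyknosed or fragmented nuclei, and pyknosed cells into mitotic or apoptotic. The tubulin, mitochondrial-mass and membrane-permeability phenotypes are per cents of healthy-nucleus cells.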

[1] = 12 h, 1 µM, compound concentration 1 uM
[2] = 12 h, 10 µM, compound concentration 10 uM
[3] = 24 h, 1 µM, compound concentration 1 uM
[4] = 24 h, 10 µM, compound concentration 10 uM
[5] = 48 h, 1 µM, compound concentration 1 uM
[6] = 48 h, 10 µM, compound concentration 10 uM

COC(=O)c1ccc2c(c1)NC(=O)/C2=C(\Nc1ccc(N(C)C(=O)CN2CCN(C)CC2)cc1)c1ccccc1 [NINTEDANIB]
Population Apoptotic (%) [1]: 50% and 43.75% | Population Fragmented Nuclei (%) [1]: 2.42% and 2.88% | Population Healthy Nuclei (%) [1]: 89.37% and 85.61% | Population Hoechst High Intensity Objects (%) [1]: 0% | Population Membrane Permeable-Phenotype (%) [1]: 1.62% and 4.2% | Population Mitochondria Different-Phenotype (%) [1]: 0% and 14.29% | Population Mitotic Cells (%) [1]: 50% and 56.25% | Population Normal (%) [1]: 100% | Population Pyknosed Nuclei (%) [1]: 8.21% and 11.51% | Population Tubulin-Different-Phenotype (%) [1]: 1.89% and 2.52% | Total Cell Count [1]: 414 and 139 | Population Apoptotic (%) [2]: 48.33% and 44.44% | Population Fragmented Nuclei (%) [2]: 3.26% and 6.04% | Population Healthy Nuclei (%) [2]: 72.3% and 74.18% | Population Hoechst High Intensity Objects (%) [2]: 0% | Population Membrane Permeable-Phenotype (%) [2]: 21.97% and 30.37% | Population Mitotic Cells (%) [2]: 51.67% and 55.56% | Population Normal (%) [2]: 100% | Population Pyknosed Nuclei (%) [2]: 24.44% and 19.78% | Population Tubulin-Different-Phenotype (%) [2]: 64.79% and 29.63% | Total Cell Count [2]: 491 and 182 | Population Apoptotic (%) [3]: 35.56% and 50% | Population Fragmented Nuclei (%) [3]: 1.16% and 2.33% | Population Healthy Nuclei (%) [3]: 90.15% and 79.07% | Population Hoechst High Intensity Objects (%) [3]: 0% | Population Membrane Permeable-Phenotype (%) [3]: 1.07% and 1.47% | Population Mitotic Cells (%) [3]: 64.44% and 50% | Population Normal (%) [3]: 100% | Population Pyknosed Nuclei (%) [3]: 8.69% and 18.6% | Population Tubulin-Different-Phenotype (%) [3]: 1.28% and 1.47% | Population Apoptotic (%) [4]: 62.5% and 65.62% | Population Fragmented Nuclei (%) [4]: 5.58% and 6.29% | Population Healthy Nuclei (%) [4]: 63.02% and 57.14% | Population Hoechst High Intensity Objects (%) [4]: 0% | Population Membrane Permeable-Phenotype (%) [4]: 6.23% and 9% | Population Mitotic Cells (%) [4]: 37.5% and 34.38% | Population Normal (%) [4]: 100% | Population Pyknosed Nuclei (%) [4]: 31.4% and 36.57% | Population Tubulin-Different-Phenotype (%) [4]: 63.93% and 46% | Total Cell Count [4]: 484 and 175 | Population Apoptotic (%) [5]: 57.5% and 53.12% | Population Fragmented Nuclei (%) [5]: 1.52% and 3.23% | Population Healthy Nuclei (%) [5]: 89.14% and 83.87% | Population Hoechst High Intensity Objects (%) [5]: 0% | Population Membrane Permeable-Phenotype (%) [5]: 2.1% and 4.33% | Population Mitochondria Different-Phenotype (%) [5]: 0.26% and 9.62% | Population Mitotic Cells (%) [5]: 42.5% and 46.88% | Population Normal (%) [5]: 100% | Population Pyknosed Nuclei (%) [5]: 9.35% and 12.9% | Population Tubulin-Different-Phenotype (%) [5]: 1.57% and 3.37% | Population Apoptotic (%) [6]: 78.69% and 91.94% | Population Fragmented Nuclei (%) [6]: 1.9% and 1.52% | Population Healthy Nuclei (%) [6]: 54.63% and 51.52% | Population Hoechst High Intensity Objects (%) [6]: 0.24% and 0% | Population Membrane Permeable-Phenotype (%) [6]: 1.74% and 8.82% | Population Mitochondria Different-Phenotype (%) [6]: 29.13% and 51.47% | Population Mitotic Cells (%) [6]: 21.31% and 8.06% | Population Normal (%) [6]: 99.76% and 100% | Population Pyknosed Nuclei (%) [6]: 43.47% and 46.97% | Population Tubulin-Different-Phenotype (%) [6]: 69.57% and 76.47%

COc1cc(/C=C(\C#N)C(=O)Nc2nnc(C(F)(F)F)s2)ccc1OCc1ccc(C(F)(F)F)cc1C(F)(F)F
Population Apoptotic (%) [1]: 22.22% and 38.1% | Population Fragmented Nuclei (%) [1]: 1.99% and 4.9% | Population Healthy Nuclei (%) [1]: 89.05% and 80.42% | Population Hoechst High Intensity Objects (%) [1]: 0% | Population Membrane Permeable-Phenotype (%) [1]: 0.84% and 2.61% | Population Mitochondria Different-Phenotype (%) [1]: 0.28% and 6.09% | Population Mitotic Cells (%) [1]: 77.78% and 61.9% | Population Normal (%) [1]: 100% | Population Pyknosed Nuclei (%) [1]: 8.96% and 14.69% | Population Tubulin-Different-Phenotype (%) [1]: 0.56% and 0% | Total Cell Count [1]: 402 and 143 | Population Apoptotic (%) [2]: 36.59% and 47.06% | Population Fragmented Nuclei (%) [2]: 1.77% and 5.29% | Population Healthy Nuclei (%) [2]: 87.88% and 85.71% | Population Hoechst High Intensity Objects (%) [2]: 0% | Population Membrane Permeable-Phenotype (%) [2]: 0.57% and 6.17% | Population Mitochondria Different-Phenotype (%) [2]: 0.29% and 3.09% | Population Mitotic Cells (%) [2]: 63.41% and 52.94% | Population Normal (%) [2]: 100% | Population Pyknosed Nuclei (%) [2]: 10.35% and 8.99% | Population Tubulin-Different-Phenotype (%) [2]: 1.72% and 0% | Total Cell Count [2]: 396 and 189 | Population Apoptotic (%) [3]: 43.86% and 43.48% | Population Fragmented Nuclei (%) [3]: 1.6% and 6.28% | Population Healthy Nuclei (%) [3]: 88.24% and 81.68% | Population Hoechst High Intensity Objects (%) [3]: 0% | Population Membrane Permeable-Phenotype (%) [3]: 0.81% and 3.85% | Population Mitochondria Different-Phenotype (%) [3]: 0% and 5.13% | Population Mitotic Cells (%) [3]: 56.14% and 56.52% | Population Normal (%) [3]: 100% | Population Pyknosed Nuclei (%) [3]: 10.16% and 12.04% | Population Tubulin-Different-Phenotype (%) [3]: 0.81% and 0.64% | Total Cell Count [3]: 561 and 191 | Population Apoptotic (%) [4]: 52.08% and 57.69% | Population Fragmented Nuclei (%) [4]: 0.74% and 3.08% | Population Healthy Nuclei (%) [4]: 90.41% and 85.46% | Population Hoechst High Intensity Objects (%) [4]: 0% | Population Membrane Permeable-Phenotype (%) [4]: 1.43% and 7.22% | Population Mitochondria Different-Phenotype (%) [4]: 0% and 1.03% | Population Mitotic Cells (%) [4]: 47.92% and 42.31% | Population Normal (%) [4]: 100% | Population Pyknosed Nuclei (%) [4]: 8.86% and 11.45% | Population Tubulin-Different-Phenotype (%) [4]: 1.43% and 0.52% | Total Cell Count [4]: 542 and 227 | Population Apoptotic (%) [5]: 46.05% and 40.48% | Population Fragmented Nuclei (%) [5]: 3.37% and 3.16% | Population Healthy Nuclei (%) [5]: 89.31% and 83.54% | Population Hoechst High Intensity Objects (%) [5]: 0% | Population Membrane Permeable-Phenotype (%) [5]: 1.29% and 1.14% | Population Mitochondria Different-Phenotype (%) [5]: 0.11% and 2.65% | Population Mitotic Cells (%) [5]: 53.95% and 59.52% | Population Normal (%) [5]: 100% | Population Pyknosed Nuclei (%) [5]: 7.32% and 13.29% | Population Tubulin-Different-Phenotype (%) [5]: 0.32% and 0% | Population Apoptotic (%) [6]: 40% and 47.5% | Population Fragmented Nuclei (%) [6]: 2.52% and 1.99% | Population Healthy Nuclei (%) [6]: 89.1% and 88.09% | Population Hoechst High Intensity Objects (%) [6]: 0% | Population Membrane Permeable-Phenotype (%) [6]: 0.47% and 3.66% | Population Mitochondria Different-Phenotype (%) [6]: 0% and 0.85% | Population Mitotic Cells (%) [6]: 60% and 52.5% | Population Normal (%) [6]: 100% | Population Pyknosed Nuclei (%) [6]: 8.39% and 9.93% | Population Tubulin-Different-Phenotype (%) [6]: 0.82% and 1.13% | Total Cell Count [6]: 954 and 403

Source: ChEMBL document CHEMBL5724801, “EUbOPEN Chemogenomics Library - Multiplex” (2024)
